Key:
[1] = Half-life for disappearance of compound from dog whole blood; assay type: ADME, organism-based, Canis lupus familiaris
Outline: (§1)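 Freshly collected whole blood, or 10% w/v brain homogenate in pH 7.4 phosphate buffer (ionic strength 0.15), was prewarmed to 37 °C. Compound was spiked from an 8 mM DMSO stock to 40 µM final. Timed samples were quenched in 8% DMSO/acetonitrile, centrifuged, filtered and analyzed by reversed-phase C8 HPLC with UV detection. K came from linear regression of log peak height versus time, with t1/2 derived from it. Values are mean ± SE of three determinations in different animal samples.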

[2] = Half-life for disappearance of compound from human whole blood; assay type: ADME, organism-based; outline: as §1
[3] = Half-life for disappearance of compound from rabbit 10% brain homogenate; assay type: ADME, Oryctolagus cuniculus; outline: as §1
[4] = Half-life for disappearance of compound from rabbit whole blood; assay type: ADME, organism-based, Oryctolagus cuniculus; outline: as §1
[5] = Half-life for disappearance of compound from rat 10% brain homogenate; assay type: ADME; outline: as §1
[6] = Half-life for disappearance of compound from rat whole blood; assay type: ADME, organism-based; outline: as §1
Canis familiaris = species: Canis familiaris; assay: Pseudo first-order rate constant (K) for disappearance of compound from dog whole blood; assay type: ADME, organism-based, Canis lupus familiaris; outline: as §1
Homo sapiens = species: Homo sapiens; assay: Pseudo first-order rate constant (K) for disappearance of compound from human whole blood; assay type: ADME, organism-based; outline: as §1
Oryctolagus cuniculus [7] = species: Oryctolagus cuniculus; assay: Pseudo first-order rate constant (K) for disappearance of compound from rabbit 10% brain homogenate; assay type: ADME
Outline: (§2)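 Freshly collected whole blood (rat trunk blood; rabbit) or 10% w/v brain homogenate made in pH 7.4 phosphate buffer (μ = 0.15), prewarmed to 37 °C. Compound added from 8 mM DMSO stock to a final 40 μM. Timed 0.3 mL samples were quenched in 8% DMSO/acetonitrile, centrifuged, filtered and analysed by reversed-phase C8 HPLC-UV. K came from linear regression of log peak height versus time; n=3 animal samples.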

Oryctolagus cuniculus [8] = species: Oryctolagus cuniculus; assay: Pseudo first-order rate constant (K) for disappearance of compound from rabbit whole blood; assay type: ADME, organism-based; outline: as §2
Rattus norvegicus [9] = species: Rattus norvegicus; assay: Pseudo first-order rate constant (K) for disappearance of compound from rat 10% brain homogenate; assay type: ADME; outline: as §2
[10] = Pseudo first-order rate constant (K) for disappearance of compound from rat whole blood; assay type: ADME, tissue-based; outline: as §2
Rattus norvegicus [11] = assay: Concentration of compound in rat brain after intravenous injection of 20 mg/kg benzyl-penicillin after 60 min;Below detection limit.; assay type: functional, organism-based; parameters: dose 20 mg/kg
Outline: (§3)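 Male Sprague-Dawley rats (200-250 g), conscious, received 60 µmol/kg (equimolar to 20 mg/kg benzylpenicillin) by tail-vein injection. Benzylpenicillin K was given in water/ethanol/propylene glycol, and the delivery systems in ethanol:propylene glycol 7:3, at 20 mg/mL. Rats were decapitated at set times (4-6 per point), with trunk blood heparinized and brain, kidney, liver and lung frozen. Benzylpenicillin was measured by disk microbioassay (Bacillus subtilis ATCC 6633) after >5-volume sterile-water dilution or homogenization, against matrix calibration curves; assay limit 0.05 µg/mL.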

Rattus norvegicus [12] = assay: Concentration of compound in rat blood after intravenous injection of 20 mg/kg benzyl-penicillin after 1 min; assay type: functional, organism-based; parameters: dose 20 mg/kg; outline: as §3
Rattus norvegicus [13] = assay: Concentration of compound in rat blood after intravenous injection of 20 mg/kg benzyl-penicillin after 10 min; assay type: functional, organism-based; parameters: dose 20 mg/kg; outline: as §3
Rattus norvegicus [14] = assay: Concentration of compound in rat blood after intravenous injection of 20 mg/kg benzyl-penicillin after 20 min; assay type: functional, organism-based; parameters: dose 20 mg/kg; outline: as §3
Rattus norvegicus [15] = assay: Concentration of compound in rat blood after intravenous injection of 20 mg/kg benzyl-penicillin after 3 min; assay type: functional, organism-based; parameters: dose 20 mg/kg; outline: as §3
Rattus norvegicus [16] = assay: Concentration of compound in rat blood after intravenous injection of 20 mg/kg benzyl-penicillin after 40 min; assay type: functional, organism-based; parameters: dose 20 mg/kg; outline: as §3
Rattus norvegicus [17] = assay: Concentration of compound in rat blood after intravenous injection of 20 mg/kg benzyl-penicillin after 5 min; assay type: functional, organism-based; parameters: dose 20 mg/kg; outline: as §3
Rattus norvegicus [18] = assay: Concentration of compound in rat blood after intravenous injection of 20 mg/kg benzyl-penicillin after 60 min; assay type: functional, organism-based; parameters: dose 20 mg/kg; outline: as §3
Rattus norvegicus [19] = assay: Concentration of compound in rat brain after intravenous injection of 20 mg/kg benzyl-penicillin after 1 min; assay type: functional, organism-based; parameters: dose 20 mg/kg; outline: as §3
Rattus norvegicus [20] = assay: Concentration of compound in rat brain after intravenous injection of 20 mg/kg benzyl-penicillin after 10 min; assay type: functional, organism-based; parameters: dose 20 mg/kg; outline: as §3
Rattus norvegicus [21] = assay: Concentration of compound in rat brain after intravenous injection of 20 mg/kg benzyl-penicillin after 20 min;Below detection limit.; assay type: functional, organism-based; parameters: dose 20 mg/kg; outline: as §3
Rattus norvegicus [22] = assay: Concentration of compound in rat brain after intravenous injection of 20 mg/kg benzyl-penicillin after 3 min; assay type: functional, organism-based; parameters: dose 20 mg/kg; outline: as §3
Rattus norvegicus [23] = assay: Concentration of compound in rat brain after intravenous injection of 20 mg/kg benzyl-penicillin after 40 min;Below detection limit.; assay type: functional, organism-based; parameters: dose 20 mg/kg; outline: as §3
Rattus norvegicus [24] = assay: Concentration of compound in rat brain after intravenous injection of 20 mg/kg benzyl-penicillin after 5 min; assay type: functional, organism-based; parameters: dose 20 mg/kg; outline: as §3

- half-life [1]: 5.7 min
- half-life [2]: 19.4 min
- half-life [3]: 4.6 min
- half-life [4]: 1.3 min
- half-life [5]: 5.7 min
- half-life [6]: 0.3 min
- K (Canis familiaris): 0.123 min⁻¹
- K (Homo sapiens): 0.037 min⁻¹
- K (Oryctolagus cuniculus [7]): 0.152 min⁻¹
- K (Oryctolagus cuniculus [8]): 0.553 min⁻¹
- K (Rattus norvegicus [9]): 0.125 min⁻¹
- K [10]: 2.712 min⁻¹
Structure (SMILES): CN1C=CCC(C(=O)NCCOC(=O)C2N3C(=O)C(NC(=O)Cc4ccccc4)C3SC2(C)C)=C1 (stereo unspecified)
- Concentration (Rattus norvegicus [11]): Below limit of detection
- Concentration (Rattus norvegicus [12]): 5 µg/mL
- Concentration (Rattus norvegicus [13]): 4.9 µg/mL
- Concentration (Rattus norvegicus [14]): 0.8 µg/mL
- Concentration (Rattus norvegicus [15]): 7.3 µg/mL
- Concentration (Rattus norvegicus [16]): 0.3 µg/mL
- Concentration (Rattus norvegicus [17]): 3.8 µg/mL
- Concentration (Rattus norvegicus [18]): 0.2 µg/mL
- Concentration (Rattus norvegicus [19]): 0.2 µg/mL
- Concentration (Rattus norvegicus [20]): 0.1 µg/mL
- Concentration (Rattus norvegicus [21]): Below limit of detection
- Concentration (Rattus norvegicus [22]): 0.3 µg/mL
- Concentration (Rattus norvegicus [23]): Below limit of detection
- Concentration (Rattus norvegicus [24]): 0.2 µg/mL

Source: ChEMBL document CHEMBL1124553, “Brain-specific chemical delivery systems for beta-lactam antibiotics. In vitro and in vivo studies of some dihydropyridine and dihydroisoquinoline derivatives of benzylpenicillin in rats” (J Med Chem, 1989)
